Results reported in publication PMC10472104 (Clinical Cancer Research, 2023).
“Also recorded” adds a separate entry of the source.

Tests used:
Type in all cases: cell-based, human
[1] = test system: γH2AX in TC32 cells; experiment: γH2AX expression by Western blotting; details: TC32, 24 hours
Summary of the method: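 Cells grown to 70–80% confluency in six-well plates, settled overnight, serum-starved 24 h, then given DMSO or increasing concentrations of test compound for 24 h. Lysates were transferred to nitrocellulose and blocked. Blots were probed overnight at 4°C with rabbit anti-phospho-H2AX (Ser139) and anti-total H2AX, then 1 h at room temperature with IRDye800CW anti-rabbit, and scanned on an Odyssey imager.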

[2] = test system: γH2AX foci in CHLA10 cells; experiment: γH2AX foci by immunofluorescence and confocal microscopy; details: CHLA10, increasing doses, 24 hours
Summary of the method: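 Cells were fixed in 4% paraformaldehyde 30 min at room temperature and permeabilized with 0.5% Triton-X. They were probed overnight at 4°C with rabbit anti-phospho-H2AX (Ser139), then Alexa Fluor 488 anti-rabbit, and DAPI-mounted. Foci were counted from confocal images.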

[3] = test system: γH2AX in CHLA10 cells; experiment: γH2AX expression by Western blotting; details: CHLA10, 24 hours
[4] = test system: TC32 and CHLA10 spheroids; experiment: 3D spheroid assays, comparison across both models; details: 4 days
[5] = test system: CHLA10 cells; experiment: Cell-cycle analysis; details: CHLA10 (Fig. 3B)
[6] = test system: TC32 cells; experiment: Cell-cycle analysis; details: TC32 (Fig. 3A)

Compound	γH2AX expression with increasing doses [1]	γH2AX foci formation [2]	γH2AX expression with increasing doses [3]	spheroid activity compared with kt-3283 [4]	cell-cycle arrest induced [5]	cell-cycle arrest induced [6]
O=C(c1cc(Cc2n[nH]c(=O)c3ccccc23)ccc1F)N1CCN(C(=O)C2CC2)CC1 [olaparib]	induced γH2AX expression in a dose-dependent manner	dose-dependent γH2AX foci formation	induced γH2AX expression in a dose-dependent manner			
Cn1ncnc1[C@H]1c2n[nH]c(=O)c3cc(F)cc(c23)N[C@@H]1c1ccc(F)cc1 [talazoparib]				equivalent activity; also recorded: equivalent efficacy		
O=C(CCCCCCC(=O)Nc1ccccc1)NO [vorinostat]	induced γH2AX expression in a dose-dependent manner	milder DNA damage foci formation	induced γH2AX expression in a dose-dependent manner		G0/G1 cell-cycle arrest	G0/G1 cell-cycle arrest
